Experimental data published in ChEMBL document CHEMBL3244008, “Design of species- or isozyme-specific enzyme inhibitors. 2. Differences between a bacterial and a mammalian thymidine kinase in the effect of thymidine substituents on affinity for the thymidine site” (J Med Chem, 1979).
The source made the active and inactive calls. The rule behind the calls is not given here.

Tests used:
[1] = Competitive inhibition of Escherichia coli B thymidine kinase using [2-14C]-thymidine as substrate assessed as formation of [14C]-TMP after 10 mins by Lineweaver-Burk double reciprocal plot analysis; details: read-out: Ki(app)
Outline: (§1)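 Fraction V E. coli thymidine kinase was assayed with MgATP 5.7 mM and Mg/Mn salts in Tris-HCl at 37 °C for 10 min, reading [14C]TMP after electrophoresis. Four or more thymidine levels (20–160 μM) were used at each of two inhibitor levels plus an inhibitor-free control, all in duplicate. Ki (competitive) or I50 (noncompetitive) came from replots of Lineweaver-Burk slopes against inhibitor concentration, reproducible to ±7%.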

Escherichia coli B [2] = assay: Inhibition of Escherichia coli B thymidine kinase using [2-14C]-thymidine as substrate assessed as formation of [14C]-TMP at 2 mM after 10 mins by liquid scintillation spectrometric analysis relative to control
Outline: (§2)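 E. coli thymidine kinase (fraction V, purified from frozen cells; 7.2 × 10⁻⁶ units per assay) in Tris-HCl 71 mM, MgCl2 2.85 mM, MnCl2 0.71 mM, ATP 5.7 mM, BSA and [2-14C]thymidine 82 μM with test compound. The mixture was held at 37 °C for 10 min, then boiled. [14C]TMP was resolved by paper electrophoresis (pH 7.6) and scintillation-counted, with the unincubated blank subtracted.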

Escherichia coli B [3] = assay: Inhibition of Escherichia coli B thymidine kinase using [2-14C]-thymidine as substrate assessed as formation of [14C]-TMP at 0.5 mM after 10 mins by liquid scintillation spectrometric analysis relative to control; outline: as §2
Escherichia coli B [4] = assay: Activation of Escherichia coli B thymidine kinase using [2-14C]-thymidine as substrate assessed as formation of [14C]-TMP at 0.1 mM after 10 mins by liquid scintillation spectrometric analysis relative to control; outline: as §2
Escherichia coli B [5] = assay: Activation of Escherichia coli B thymidine kinase using [2-14C]-thymidine as substrate assessed as formation of [14C]-TMP at 8 mM after 10 mins by liquid scintillation spectrometric analysis relative to control; outline: as §2
Escherichia coli B [6] = assay: Activation of Escherichia coli B thymidine kinase using [2-14C]-thymidine as substrate assessed as formation of [14C]-TMP at 0.5 mM after 10 mins by liquid scintillation spectrometric analysis relative to control; outline: as §2
Escherichia coli B [7] = assay: Activation of Escherichia coli B thymidine kinase using [2-14C]-thymidine as substrate assessed as formation of [14C]-TMP at 2 mM after 10 mins by liquid scintillation spectrometric analysis relative to control; outline: as §2
Escherichia coli B [8] = assay: Inhibition of Escherichia coli B thymidine kinase using [2-14C]-thymidine as substrate assessed as formation of [14C]-TMP at 1 mM after 10 mins by liquid scintillation spectrometric analysis relative to control; outline: as §2
Escherichia coli B [9] = assay: Inhibition of Escherichia coli B thymidine kinase using [2-14C]-thymidine as substrate assessed as formation of [14C]-TMP at 8 mM after 10 mins by liquid scintillation spectrometric analysis relative to control; outline: as §2
Escherichia coli B [10] = assay: Inhibition of Escherichia coli B thymidine kinase using [2-14C]-thymidine as substrate assessed as formation of [14C]-TMP at 4 mM after 10 mins by liquid scintillation spectrometric analysis relative to control; outline: as §2
[11] = Non-competitive inhibition of Escherichia coli B thymidine kinase using [2-14C]-thymidine as substrate assessed as formation of [14C]-TMP after 10 mins by Lineweaver-Burk double reciprocal plot analysis; details: read-out: I50; outline: as §1
Escherichia coli B [12] = assay: Inhibition of Escherichia coli B thymidine kinase using [2-14C]-thymidine as substrate assessed as formation of [14C]-TMP at 16 mM after 10 mins by liquid scintillation spectrometric analysis relative to control; outline: as §2
Escherichia coli B [13] = assay: Non-competitive inhibition of Escherichia coli B thymidine kinase using [2-14C]-thymidine as substrate assessed as formation of [14C]-TMP at 16 mM after 10 mins by Lineweaver-Burk double reciprocal plot analysis
Escherichia coli B [14] = assay: Activation of Escherichia coli B thymidine kinase using [2-14C]-thymidine as substrate assessed as formation of [14C]-TMP at 1 mM after 10 mins by liquid scintillation spectrometric analysis relative to control; outline: as §2
Escherichia coli B [15] = assay: Activity of Escherichia coli B thymidine kinase assessed as [14C]-TMP formation at 500 uM after 1 hr by liquid scintillation spectrometric analysis; details: tested as the 14C-labelled form
Escherichia coli B [16] = assay: Activity of Escherichia coli B thymidine kinase assessed as [14C]-TMP formation at 450 uM after 1 hr by liquid scintillation spectrometric analysis; details: tested as the 14C-labelled form
Escherichia coli B [17] = assay: Activity of Escherichia coli B thymidine kinase assessed as [14C]-TMP formation at 775 uM after 1 hr by liquid scintillation spectrometric analysis relative to thymidine; details: tested as the 14C-labelled form

## Cc1cn([C@H]2C[C@H](O)[C@@H](CN)O2)c(=O)[nH]c1=O
[1]
  Ki: 320 µM

## CCCCNC[C@H]1O[C@@H](n2cc(C)c(=O)[nH]c2=O)C[C@@H]1O
Escherichia coli B [2]
  inhibition: 12%
Escherichia coli B [3]
  inhibition: 9%

## CC(=O)NCC(O)[C@H]1O[C@@H](n2cc(C)c(=O)[nH]c2=O)C[C@@H]1O (mixture of isomers)
[1]
  Ki: 2000 µM

## Cc1cn([C@H]2C[C@H](O)[C@@H](CSCCC(=O)O)O2)c(=O)[nH]c1=O
Escherichia coli B [4]
  Activity: 120%
Escherichia coli B [5]
  Activity: 106%
Escherichia coli B [6]
  Activity: 126%
Escherichia coli B [7]
  Activity: 125%

## CC(=O)NC[C@H]1O[C@@H](n2cc(C)c(=O)[nH]c2=O)C[C@@H]1O
Escherichia coli B [8]
  inhibition: 0%
Escherichia coli B [3]
  inhibition: 0%

## CCCCCCNC[C@H]1O[C@@H](n2cc(C)c(=O)[nH]c2=O)C[C@@H]1O
[1]
  Ki: 2600 µM

## CCNC[C@H]1O[C@@H](n2cc(C)c(=O)[nH]c2=O)C[C@@H]1O
Escherichia coli B [9]
  inhibition: 36%
Escherichia coli B [10]
  inhibition: 28%

## N#Cc1cn([C@H]2C[C@H](O)[C@@H](CO)O2)c(=O)[nH]c1=O
Escherichia coli B [2]
  inhibition: 40%
Escherichia coli B [3]
  inhibition: 23%

## CC(=O)N(C)CCN(C)C[C@H]1O[C@@H](n2cc(C)c(=O)[nH]c2=O)C[C@@H]1O
Escherichia coli B [8]
  inhibition: 0%
Escherichia coli B [2]
  inhibition: 0%

## Cc1cn([C@H]2C[C@H](N)[C@@H](CO)O2)c(=O)[nH]c1=O [3-AMINO- 3-DEOXYTHYMIDINE]
[11]
  IC50: 2750 µM

## Nc1ccn([C@H]2C[C@H](O)[C@@H](CO)O2)c(=O)n1
Escherichia coli B [2]
  inhibition: 0%
Escherichia coli B [3]
  inhibition: 0%

## CCCn1c(=O)ccn([C@H]2C[C@H](O)[C@@H](CO)O2)c1=O
Escherichia coli B [8]
  inhibition: 35%
Escherichia coli B [3]
  inhibition: 18%

## CCC(=O)NCC(O)[C@H]1O[C@@H](n2cc(C)c(=O)[nH]c2=O)C[C@@H]1O (single isomer, unassigned; less polar)
[1]
  Ki: 850 µM

## CC(=O)N[C@H]1C[C@H](n2cc(C)c(=O)[nH]c2=O)O[C@@H]1CO
[11]
  IC50: 6100 µM

## Cc1cn([C@H]2C[C@H](O)[C@@H](CSCCCC(=O)O)O2)c(=O)[nH]c1=O
Escherichia coli B [4]
  Activity: 61%
Escherichia coli B [5]
  Activity: 35%
Escherichia coli B [6]
  Activity: 60%
Escherichia coli B [7]
  Activity: 62%

## CC[S+]([O-])C[C@H]1O[C@@H](n2cc(C)c(=O)[nH]c2=O)C[C@@H]1O (stereo partly specified)
Escherichia coli B [4]
  Activity: -5%
Escherichia coli B [5]
  Activity: 22%
Escherichia coli B [7]
  Activity: -4%

## CC(=O)NCC(O)[C@H]1O[C@@H](n2cc(C)c(=O)[nH]c2=O)C[C@@H]1O (stereo in doubt; 4a)
[1]
  Ki: 1250 µM

## CC(=O)NCCC(=O)Nc1cn([C@H]2C[C@H](O)[C@@H](CO)O2)c(=O)[nH]c1=O
Escherichia coli B [2]
  inhibition: 0%
Escherichia coli B [3]
  inhibition: 0%

## CCn1c(=O)ccn([C@H]2C[C@H](O)[C@@H](CO)O2)c1=O
Escherichia coli B [8]
  inhibition: 22%
Escherichia coli B [3]
  inhibition: 12%

## NCc1cn([C@H]2C[C@H](O)[C@@H](CO)O2)c(=O)[nH]c1=O
Escherichia coli B [8]
  inhibition: 25%
Escherichia coli B [3]
  inhibition: 14%

## CCOC1N([C@H]2C[C@H](O)[C@@H](CO)O2)C(=O)NC(=O)C1(C)Br (single isomer, unassigned)
Escherichia coli B [12]
  inhibition: 17%
Escherichia coli B [13]
  inhibition: inactive
Escherichia coli B [2]
  inhibition: 11%

## CC(=O)N(C)CCCCN(C)C[C@H]1O[C@@H](n2cc(C)c(=O)[nH]c2=O)C[C@@H]1O
Escherichia coli B [8]
  inhibition: 14%
Escherichia coli B [2]
  inhibition: 14%

## O=c1ccn([C@H]2C[C@H](O)[C@@H](CO)O2)c(=O)[nH]1 [DEOXYURIDINE]
[1]
  Ki: 290 µM

## CCS[C@H]1C[C@H](n2cc(C)c(=O)[nH]c2=O)O[C@@H]1CO
[11]
  IC50: 320 µM

## CC(=O)Nc1cn([C@H]2C[C@H](O)[C@@H](CO)O2)c(=O)[nH]c1=O
Escherichia coli B [2]
  inhibition: 15%
Escherichia coli B [3]
  inhibition: 15%

## CCCC(=O)NC[C@H]1O[C@@H](n2cc(C)c(=O)[nH]c2=O)C[C@@H]1O
Escherichia coli B [8]
  inhibition: 0%
Escherichia coli B [3]
  inhibition: 0%

## CCCCCn1c(=O)c(C)cn([C@H]2C[C@H](O)[C@@H](CO)O2)c1=O
Escherichia coli B [8]
  inhibition: 59%
[11]
  IC50: 650 µM
Escherichia coli B [3]
  inhibition: 45%

## CC(=O)N(C)CCCCCCN(C)C[C@H]1O[C@@H](n2cc(C)c(=O)[nH]c2=O)C[C@@H]1O
Escherichia coli B [8]
  inhibition: 14%
Escherichia coli B [2]
  inhibition: 14%

## Cc1cn([C@H]2C[C@H](O)[C@@H](C[S+]([O-])CCC(=O)O)O2)c(=O)[nH]c1=O (stereo partly specified)
Escherichia coli B [4]
  Activity: -2%
Escherichia coli B [5]
  Activity: 65%
Escherichia coli B [6]
  Activity: -1%
Escherichia coli B [7]
  Activity: 42%

## Nc1cn([C@H]2C[C@H](O)[C@@H](CO)O2)c(=O)[nH]c1=O
[11]
  IC50: 28000 µM

## CCSC[C@H]1O[C@@H](n2cc(C)c(=O)[nH]c2=O)C[C@@H]1O
Escherichia coli B [4]
  Activity: 70%
Escherichia coli B [6]
  Activity: 63%
Escherichia coli B [7]
  Activity: 46%

## CCCn1c(=O)c(C)cn([C@H]2C[C@H](O)[C@@H](CO)O2)c1=O
Escherichia coli B [8]
  inhibition: 39%
Escherichia coli B [3]
  inhibition: 28%

## CCOC1N([C@H]2C[C@H](O)[C@@H](CO)O2)C(=O)NC(=O)C1(C)Br (single isomer, unassigned; less polar)
Escherichia coli B [12]
  inhibition: 0%
Escherichia coli B [13]
  inhibition: inactive

## CCC(=O)NCC(O)[C@H]1O[C@@H](n2cc(C)c(=O)[nH]c2=O)C[C@@H]1O (single isomer, unassigned; more polar)
[1]
  Ki: 6600 µM

## Cc1cn([C@H]2C[C@H](O)[C@@H](CSCCO)O2)c(=O)[nH]c1=O
Escherichia coli B [6]
  Activity: 15%
Escherichia coli B [7]
  Activity: 25%
Escherichia coli B [14]
  Activity: 28%

## CC(=O)NCC(O)[C@H]1O[C@@H](n2cc(C)c(=O)[nH]c2=O)C[C@@H]1O (stereo partly specified)
Escherichia coli B [15]
  Activity: inactive
Escherichia coli B [16]
  Activity: inactive

## O=c1ccn([C@@H]2O[C@H](CO)[C@@H](O)[C@H]2O)c(=O)[nH]1 [URIDINE]
[11]
  IC50: 47500 µM

## CCNc1cn([C@H]2C[C@H](O)[C@@H](CO)O2)c(=O)[nH]c1=O
Escherichia coli B [2]
  inhibition: 0%
Escherichia coli B [3]
  inhibition: 0%

## CCNc1ccn([C@H]2C[C@H](O)[C@@H](CO)O2)c(=O)n1
Escherichia coli B [2]
  inhibition: 0%
Escherichia coli B [3]
  inhibition: 0%

## CC(=O)NCc1cn([C@H]2C[C@H](O)[C@@H](CO)O2)c(=O)[nH]c1=O
Escherichia coli B [17]
  Activity: < 0.021%

## CCn1c(=O)c(C)cn([C@H]2C[C@H](O)[C@@H](CO)O2)c1=O
Escherichia coli B [8]
  inhibition: 44%
[11]
  IC50: 1250 µM
Escherichia coli B [3]
  inhibition: 30%
